Measurements reported in PubChem BioAssay.
The source made the active and inactive calls.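 How the source made its calls, unless noted: active means viability at or under a set limit in both replicates, limit being median viability minus 3 SD (cut at about 48% in these data, passing the limit was not always enough); inconclusive means at or under the limit in just one replicate; inactive means at or above the limit in both replicates.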

Key:
[1] = reducers of endogenous Her2 protein level, primary screen, SKBR3 breast tumor cells, AlphaScreen, ATP viability (AID 461;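 active means Her2 level under about 52% in both replicate screens, with viability over 70% of control, limit read from the data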;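 on Her2 level: lower value means less Her2 protein in the cells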;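 on viability: percent of carrier control wells set as 100% viability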); conditions: 18-24 h, measured here: SKBR3 viability, ATP luminescence, at 10 µM
[2] = target: Receptor tyrosine-protein kinase erbB-2 (Homo sapiens) (UniProt P04626); assay: as above; conditions: 18-24 h, at 10 µM, stronger effect = lower value
Chain of Receptor tyrosine-protein kinase erbB-2 (Homo sapiens) (P04626 whole entry, looked up): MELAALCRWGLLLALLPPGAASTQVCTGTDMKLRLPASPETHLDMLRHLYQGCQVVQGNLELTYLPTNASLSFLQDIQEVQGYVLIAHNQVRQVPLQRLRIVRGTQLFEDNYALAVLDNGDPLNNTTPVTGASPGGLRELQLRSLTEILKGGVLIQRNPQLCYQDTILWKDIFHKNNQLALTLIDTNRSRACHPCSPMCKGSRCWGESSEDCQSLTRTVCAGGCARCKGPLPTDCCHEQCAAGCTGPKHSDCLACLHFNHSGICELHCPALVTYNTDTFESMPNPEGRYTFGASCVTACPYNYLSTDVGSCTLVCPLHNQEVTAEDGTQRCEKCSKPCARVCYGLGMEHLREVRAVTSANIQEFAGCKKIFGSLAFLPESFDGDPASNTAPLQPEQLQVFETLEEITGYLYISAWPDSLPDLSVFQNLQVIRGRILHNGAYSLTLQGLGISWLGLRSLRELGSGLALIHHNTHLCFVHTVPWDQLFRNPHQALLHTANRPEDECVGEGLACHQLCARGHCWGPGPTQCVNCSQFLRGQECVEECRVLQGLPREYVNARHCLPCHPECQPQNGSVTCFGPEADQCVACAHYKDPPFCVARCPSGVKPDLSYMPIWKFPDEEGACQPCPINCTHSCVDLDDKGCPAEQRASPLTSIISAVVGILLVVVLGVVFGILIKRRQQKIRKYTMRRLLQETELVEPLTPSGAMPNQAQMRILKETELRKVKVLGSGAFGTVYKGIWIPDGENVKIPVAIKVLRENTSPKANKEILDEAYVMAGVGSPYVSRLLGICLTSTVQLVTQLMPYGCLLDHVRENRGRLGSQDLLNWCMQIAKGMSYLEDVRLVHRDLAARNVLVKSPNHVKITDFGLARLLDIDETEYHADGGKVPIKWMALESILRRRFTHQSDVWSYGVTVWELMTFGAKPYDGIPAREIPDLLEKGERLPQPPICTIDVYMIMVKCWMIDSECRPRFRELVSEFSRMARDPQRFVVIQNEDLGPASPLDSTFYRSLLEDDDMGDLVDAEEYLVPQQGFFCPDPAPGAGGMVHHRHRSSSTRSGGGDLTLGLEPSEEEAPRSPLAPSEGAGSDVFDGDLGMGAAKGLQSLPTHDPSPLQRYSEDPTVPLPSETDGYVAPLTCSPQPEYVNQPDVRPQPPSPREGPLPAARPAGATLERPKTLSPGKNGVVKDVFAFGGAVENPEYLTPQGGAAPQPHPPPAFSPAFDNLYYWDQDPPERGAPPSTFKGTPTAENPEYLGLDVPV

[3] = SK-BR-3 cell growth inhibitors, pilot screen, 24 h, human (AID 572;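 active means viability at or below 10% of carrier control in both of two separate runs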;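 further: compound exposure lasted between 18 and 24 h rather than exactly 24 h; 100% = carrier-treated control wells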); conditions: SK-BR-3 viability, CellTiter-Glo luminescence, at 10 µM, stronger effect = lower value
[4] = HUVEC growth inhibition – cell-based, human, primary screen (AID 575;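 active means viability at or below 30% in both replicate assays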;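 further: 100% = median of untreated cell wells with 0.1% DMSO on each plate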); conditions: HUVEC proliferation, CellTiter-Glo luminescence, 72 h; at 10 µM; stronger effect = lower value
Summary of the method: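 Assay system: Primary human umbilical vein endothelial cells | Quantity: 1250 cells per well | Medium: Supplemented EBM, 2% fetal bovine serum | Detection: CellTiter-Glo luminescence measuring cellular ATP | Read-out: % viability vs DMSO wells | Plate: Collagen-coated 384-well format | Times: 72 h exposure, 37 °C, 5% CO2, 30 min RT equilibration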

[5] = growth inhibitors of H69AR lung tumor, primary screen, human, duplicate replicates (AID 580); conditions: H69AR lung tumor cells viability, ATP luminescence, 72 h; at 10 µM; stronger effect = lower value;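 further: 100% = mean luminescence of untreated wells and 0% = no signal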
[6] = reversal of MRP1-mediated doxorubicin resistance, pilot screen, H69AR cells, doxorubicin co-treatment (AID 601;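 active means viability loss from added drug above about 55%, and viability with drug at most 40%, in both replicates, limit read from the data, passing the limit was not always enough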); conditions: CellTiter-Glo, 72 h, at 10 µM; for differential viability (reversal): stronger effect = higher value
[7] = 384-well plate pilot, post-Golgi transport modulator project, inhibition of yeast transport mutant growth (AID 636; in the data active means inhibition above about 31%); conditions: absorbance 615 nm, about 18 h, stronger effect = higher value
[8] = growth suppression of yeast trafficking mutant, preliminary HTS, modulators of trafficking downstream of Golgi apparatus project, 1536-format plate, OD 615 nm (AID 637; in the data active means inhibition above about 30%); conditions: yeast transport mutant growth, absorbance 615 nm, 18 h; stronger effect = higher value
[9] = H69AR cells + 2 uM doxorubicin, measured here: viability with 2 uM doxorubicin, stronger effect = lower value
[10] = H69AR cells, compound alone cytotoxicity

Row | Compound | viability [1] | Her2 level [2] | viability [3] | viability [4] | viability [5] | differential viability (reversal) ([6]; H69AR cells + 2 uM doxorubicin) | viability [6, 9] | viability [6, 10] | inhibition [7] | inhibition [8]
1 | Cc1csc2nc3ccccc3c(=O)n12 | 100% | 91% (inactive) | 100% (inactive) | 103% (inactive) | 94.7% (inactive) | 1.49% (inactive) | 93.2% | 94.7% | -1.84% (inactive) | 1.31% (inactive)
2 | O=C(CCCN1C(=O)c2ccccc2C1=O)Oc1ccc(F)cc1 | 98% | 98% (inactive) | 98% (inactive) | 98.2% (inactive) | 94.8% (inactive) | 9.54% (inactive) | 85.2% | 94.8% | -5.47% (inactive) | 1.29% (inactive)
3 | CN(C)/C=C1\N=C(c2ccc3c(c2)OCO3)OC1=O | 91% | 94.5% (inactive) | 91% (inactive) | 94.4% (inactive) | 98.1% (inactive) | 21.1% (inactive) | 76.9% | 98.1% | -1.56% (inactive) | -4.5% (inactive)
4 | Nc1nc(N2C(=O)C3CC=CCC3C2=O)nn1-c1ccccc1 (stereo not given) | 101% | 130% (inactive) | 101% (inactive) | 105% (inactive) | 98.7% (inactive) | 2.73% (inactive) | 96% | 98.7% | 1.3% (inactive) | -12.2% (inactive)
5 | Cc1cc(C)n(S(=O)(=O)Cc2ccccc2)n1 | 102% | 135% (inactive) | 102% (inactive) | 97.4% (inactive) | 92.2% (inactive) | -0.205% (inactive) | 92.4% | 92.2% | -6.32% (inactive) | 4.59% (inactive)
6 | O=C(Nc1cccc(F)c1)c1ccc2c(c1)OCO2 | 97.5% | 106% (inactive) | 97.5% (inactive) | 103% (inactive) | 97.1% (inactive) | 13.4% (inactive) | 83.7% | 97.1% | -2.63% (inactive) | -3.44% (inactive)
7 | Cc1cc(NC(=O)CSc2nccn2-c2ccc(F)cc2)no1 | 85.5% | 81.5% (inactive) | 85.5% (inactive) | 83.4% (inactive) | 104% (inactive) | 15.8% (inactive) | 88.4% | 104% | -2.99% (inactive) | -3.17% (inactive)
8 | CCOc1ccc(NC(=O)c2ccc3c(c2)N(Cc2ccc(F)cc2)C(=O)CS3=O)cc1 (stereo not given) | 90% | 81.5% (inactive) | 90% (inactive) | 70.4% (inactive) | 90% (inactive) | 11.4% (inactive) | 78.6% | 90% | -1.07% (inactive) | -0.17% (inactive)
9 | CCS(=O)(=O)N1CCC(C(=O)NCCc2ccc(C)cc2)CC1 | 99% | 106% (inactive) | 99% (inactive) | 100% (inactive) | 89.3% (inactive) | 7.41% (inactive) | 81.9% | 89.3% | -2.6% (inactive) | -9.68% (inactive)
10 | COc1ccc(C(=O)Nc2cccc(C)c2)cc1S(=O)(=O)N1CCOCC1 | 100% | 83% (inactive) | 100% (inactive) | 108% (inactive) | 93.2% (inactive) | 7.64% (inactive) | 85.5% | 93.2% | -5% (inactive) | -5.71% (inactive)
11 | CCCCn1nnc(NC(=O)c2cc3ccccc3o2)n1 | 107% | 88.5% (inactive) | 107% (inactive) | 119% (inactive) | 81.6% (inactive) | -8.71% (inactive) | 90.3% | 81.6% | 0.13% (inactive) | 8% (inactive)
12 | CC1CCN(Cc2ccc(-c3nn[nH]n3)cc2)CC1 | 116% | 86.5% (inactive) | 116% (inactive) | 99.6% (inactive) | 95% (inactive) | 0.33% (inactive) | 94.7% | 95% | 1.04% (inactive) | 30% (active)
13 | Cc1cc(C)c2c(CC(=O)NCc3ccco3)coc2c1 | 94% | 81.5% (inactive) | 94% (inactive) | 71.3% (inactive) | 91.1% (inactive) | 1.32% (inactive) | 89.8% | 91.1% | -6.27% (inactive) | -6.03% (inactive)
14 | CCOC(=O)c1ccc(NC(=O)CCNc2c(N3CCCC3)c(=O)c2=O)cc1 | 104% | 96.5% (inactive) | 104% (inactive) | 91.6% (inactive) | 98.3% (inactive) | 0.27% (inactive) | 98% | 98.3% | -2.5% (inactive) | 0.18% (inactive)
15 | CCOC(=O)N1CCN(S(=O)(=O)c2cc(C)c(C)cc2C)CC1 | 96.5% | 87% (inactive) | 96.5% (inactive) | 104% (inactive) | 95.3% (inactive) | 6.04% (inactive) | 89.3% | 95.3% | -4.34% (inactive) | 2.22% (inactive)
16 | CCOC(=O)CSc1nnc(CCc2nc3ccccc3[nH]2)n1C | 118% | 112% (inactive) | 118% (inactive) | 87.5% (inactive) | 102% (inactive) | 1.34% (inactive) | 101% | 102% | -4.93% (inactive) | -7.78% (inactive)
17 | COc1cccc(-n2nnnc2SCC(=O)NCc2ccco2)c1 | 117% | 92.5% (inactive) | 117% (inactive) | 90.5% (inactive) | 83.2% (inactive) | 5.98% (inactive) | 77.2% | 83.2% | -4.8% (inactive) | 4.52% (inactive)
